For one data set, the system named is K562. Kind of data set: Cytotoxicity against human K562 cells assessed as growth inhibition at 10 to 100 uM after 24 to 72 hrs by trypan blue exclusion assay. The format is functional, cell-based. The essentials:
(§1)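 Trypan blue counting of proliferation (cells/mL) and viability. Exponential-phase cells were seeded at 200,000 cells/mL in RPMI 1640 with 10% heat-inactivated FCS at 37 °C and 5% CO2. They were treated from 50 mM DMSO stocks against DMSO-matched controls and read at 24, 48 and 72 h (PBMCs at 24 and 48 h).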

The target in data set [1] is T1, Nuclear factor NF-kappa-B complex (Homo sapiens) (UniProt Q00653+P19838+Q04206). As to the kind of experiment: Inhibition of NF-kappaB transactivation in TNF-alpha-stimulated human K562 cells at 10 to 100 uM preincubated for 2 hrs followed by TNF-alpha challenge measured after 6 hrs by dual luciferase reporter gene assay. In kind it is cell-based. In short, it runs like this: (§2)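 Cells co-transfected with 5 µg of a firefly luciferase reporter carrying five consensus NF-κB sites plus 5 µg of a Renilla TK control plasmid. 24 h later, compound for 2 h, then ± 20 ng/ml TNF-α for 6 h more. Firefly:Renilla ratio, TNF-α-only cells set to 100%. Three independent measurements in quadruplicate.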

Data set [2] relates to Jurkat. Kind of data set: Cytotoxicity against human Jurkat cells assessed as growth inhibition at 10 uM after 48 hrs by trypan blue exclusion assay. In kind it is functional, cell-based. In short, it runs like this:
as §1

Data set [3] deals with Jurkat. Kind of data set: Cytotoxicity against human Jurkat cells assessed as growth inhibition at 25 uM after 24 hrs by trypan blue exclusion assay. In kind it is functional, cell-based. The essentials: as §1
Another data set deals with K652. Kind of data set: Cytotoxicity against human […] cells assessed as growth inhibition at 25 uM after 24 hrs by trypan blue exclusion assay. In kind it is functional, cell-based. In short, it runs like this:
as §1

For data set [4], the system named is Jurkat. As to the kind of experiment: Cytotoxicity against human Jurkat cells assessed as growth inhibition at 50 uM after 24 to 72 hrs by trypan blue exclusion assay. In kind it is functional, cell-based. The essentials:
as §1

Data set [5] relates to Jurkat. As to the kind of experiment: Cytotoxicity against human Jurkat cells assessed as reduction of cell viability at 50 uM after 24 hrs by trypan blue exclusion assay. In kind it is functional, cell-based. The essentials:
as §1

In data set [6] the test system is Jurkat. As to the kind of experiment: Cell cycle arrest in human Jurkat cells assessed as accumulation at G0/G1 phase at 50 uM at 8 hrs by propidium iodide staining-based flow cytometric analysis. In kind it is functional. In short, it runs like this:
(§3)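 Cells in exponential phase at 200,000 cells/mL in RPMI 1640 with 10% heat-inactivated FCS, 37 °C, 5% CO2, treated from DMSO stocks alongside DMSO vehicle controls. Cell cycle distribution was analysed at time points between 8 and 72 h.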
On the technique in general: In flow cytometry, cells or beads pass a laser one at a time.

Data set [7] can be described thus: Cell cycle arrest in human […] cells assessed as accumulation at G0/G1 phase at 25 uM measured at 24 hrs by propidium iodide staining-based flow cytometric analysis. In kind it is functional. The essentials: as §3
Another data set deals with PBMC. Kind of data set: Cytotoxicity against human PBMC assessed as effect on cell viability at >100 uM after 24 to 48 hrs by trypan blue exclusion assay. The format is cell-based. The essentials:
as §1

Data set [8] has as its target T1, Nuclear factor NF-kappa-B complex (Homo sapiens). As to the kind of experiment: Inhibition of NF-kappaB transactivation in TNF-alpha-stimulated human K562 cells preincubated for 2 hrs followed by TNF-alpha challenge measured after 6 hrs by dual luciferase reporter gene assay. The format is cell-based. The essentials: as §2
Background: In a reporter assay the amount or activity of a reporter protein is the signal.

For data set [9] the target is unchanged. Kind of data set: Inhibition of NF-kappaB transactivation in TNF-alpha-stimulated human Jurkat cells preincubated for 2 hrs followed by TNF-alpha challenge measured after 6 hrs by dual luciferase reporter gene assay. The format is cell-based. The essentials:
as §2

Data set [10] shares this target. Kind of data set: Inhibition of NF-kappaB in human K562 cells assessed as reduction of TNF-alpha-induced ICAM1 mRNA expression preincubated for 2 hrs followed by TNF-alpha challenge measured after 6 hrs by qRT-PCR analysis. The format is cell-based. The essentials: (§4)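 K-562 cells given compound for 2 h, then cultured ± 20 ng/ml TNF-α for 6 h. Total RNA analysed by qRT-PCR with ICAM1- and CFLAR-specific primers, expressed as target/β-actin mRNA ratio; mean ± SD of 3 independent experiments.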
(In qPCR the cycle at which signal appears reflects the starting amount.)

The target is the same in data set [11]. Kind of data set: Inhibition of NF-kappaB in human K562 cells assessed as reduction of TNF-alpha-induced CFLAR mRNA expression preincubated for 2 hrs followed by TNF-alpha challenge measured after 6 hrs by qRT-PCR analysis. In kind it is cell-based. In short, it runs like this:
as §4

Data set [12] has as its target T2, Nuclear factor NF-kappa-B p105 subunit (Homo sapiens) (UniProt P19838).
T2 sequence (whole entry): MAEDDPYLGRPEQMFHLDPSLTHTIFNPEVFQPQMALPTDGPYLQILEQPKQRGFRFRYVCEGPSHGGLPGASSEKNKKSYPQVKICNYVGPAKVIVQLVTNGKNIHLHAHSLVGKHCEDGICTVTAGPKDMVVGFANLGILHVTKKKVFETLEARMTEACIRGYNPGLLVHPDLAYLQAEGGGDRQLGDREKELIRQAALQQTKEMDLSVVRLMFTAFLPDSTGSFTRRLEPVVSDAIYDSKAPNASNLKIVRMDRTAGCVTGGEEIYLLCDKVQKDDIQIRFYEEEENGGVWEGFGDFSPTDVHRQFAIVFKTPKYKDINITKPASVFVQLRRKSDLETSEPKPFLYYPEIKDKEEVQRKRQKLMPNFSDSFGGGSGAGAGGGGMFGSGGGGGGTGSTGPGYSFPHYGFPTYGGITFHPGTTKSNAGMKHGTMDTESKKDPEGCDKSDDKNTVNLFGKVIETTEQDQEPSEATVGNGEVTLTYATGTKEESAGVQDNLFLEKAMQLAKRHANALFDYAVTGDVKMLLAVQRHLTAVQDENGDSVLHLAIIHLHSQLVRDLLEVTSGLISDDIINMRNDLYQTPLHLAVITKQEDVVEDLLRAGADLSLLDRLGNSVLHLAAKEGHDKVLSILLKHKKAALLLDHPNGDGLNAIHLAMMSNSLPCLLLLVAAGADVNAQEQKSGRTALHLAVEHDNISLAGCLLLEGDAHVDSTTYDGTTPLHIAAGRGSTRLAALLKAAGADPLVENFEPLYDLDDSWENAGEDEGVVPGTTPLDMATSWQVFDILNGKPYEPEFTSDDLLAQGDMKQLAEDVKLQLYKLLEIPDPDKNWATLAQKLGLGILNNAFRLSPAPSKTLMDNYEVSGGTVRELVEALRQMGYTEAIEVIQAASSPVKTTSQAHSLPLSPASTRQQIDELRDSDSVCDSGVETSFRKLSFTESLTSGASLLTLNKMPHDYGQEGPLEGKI
As to the kind of experiment: Inhibition of NF-kappaB p50 subunit translocation from cytoplasm to nucleus in TNF-alpha-stimulated human Jurkat cells at 40 uM preincubated for 2 hrs followed by TNF-alpha challenge measured after 2 to 90 mins by Western blot analysis. The format is cell-based. In short, it runs like this:
(§5)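 JURKAT cells pretreated 2 h with 40 µM compound, then ± 20 ng/ml TNF-α for the indicated times. Cytoplasmic and nuclear fractions immunoblotted; loading and fraction purity checked with lamin B and α-tubulin. Blots representative of three independent experiments.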

Data set [13] addresses Transcription factor p65 (Homo sapiens) (UniProt Q04206). As to the kind of experiment: Inhibition of NF-kappaB p65 subunit translocation from cytoplasm to nucleus in TNF-alpha-stimulated human Jurkat cells at 40 uM preincubated for 2 hrs followed by TNF-alpha challenge measured after 2 to 90 mins by Western blot analysis. The format is cell-based. In short, it runs like this:
as §5

For data set [14], the target named is T3, NF-kappa-B inhibitor alpha (Homo sapiens) (UniProt P25963).
T3 sequence (whole entry): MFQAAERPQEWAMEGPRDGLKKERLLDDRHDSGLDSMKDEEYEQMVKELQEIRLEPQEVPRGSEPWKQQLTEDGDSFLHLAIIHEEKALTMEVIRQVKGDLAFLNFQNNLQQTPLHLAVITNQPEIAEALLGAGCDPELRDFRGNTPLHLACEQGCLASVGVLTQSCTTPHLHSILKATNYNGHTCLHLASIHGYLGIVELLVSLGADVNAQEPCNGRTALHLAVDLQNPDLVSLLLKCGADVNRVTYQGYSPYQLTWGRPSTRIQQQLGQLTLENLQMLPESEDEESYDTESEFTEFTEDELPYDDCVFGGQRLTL
Kind of data set: Inhibition of IkappaB-alpha degradation in TNF-alpha-stimulated human Jurkat cells at 40 uM preincubated for 2 hrs followed by TNF-alpha challenge measured after 2 to 90 mins by Western blot analysis. In kind it is cell-based. The essentials:
as §5

Each structure is given as a SMILES string. The source made the active and inactive calls. The calls are words filed in the database; no cut-off is given here.

T1 sequence (Q00653 whole entry, looked up, one chain of several): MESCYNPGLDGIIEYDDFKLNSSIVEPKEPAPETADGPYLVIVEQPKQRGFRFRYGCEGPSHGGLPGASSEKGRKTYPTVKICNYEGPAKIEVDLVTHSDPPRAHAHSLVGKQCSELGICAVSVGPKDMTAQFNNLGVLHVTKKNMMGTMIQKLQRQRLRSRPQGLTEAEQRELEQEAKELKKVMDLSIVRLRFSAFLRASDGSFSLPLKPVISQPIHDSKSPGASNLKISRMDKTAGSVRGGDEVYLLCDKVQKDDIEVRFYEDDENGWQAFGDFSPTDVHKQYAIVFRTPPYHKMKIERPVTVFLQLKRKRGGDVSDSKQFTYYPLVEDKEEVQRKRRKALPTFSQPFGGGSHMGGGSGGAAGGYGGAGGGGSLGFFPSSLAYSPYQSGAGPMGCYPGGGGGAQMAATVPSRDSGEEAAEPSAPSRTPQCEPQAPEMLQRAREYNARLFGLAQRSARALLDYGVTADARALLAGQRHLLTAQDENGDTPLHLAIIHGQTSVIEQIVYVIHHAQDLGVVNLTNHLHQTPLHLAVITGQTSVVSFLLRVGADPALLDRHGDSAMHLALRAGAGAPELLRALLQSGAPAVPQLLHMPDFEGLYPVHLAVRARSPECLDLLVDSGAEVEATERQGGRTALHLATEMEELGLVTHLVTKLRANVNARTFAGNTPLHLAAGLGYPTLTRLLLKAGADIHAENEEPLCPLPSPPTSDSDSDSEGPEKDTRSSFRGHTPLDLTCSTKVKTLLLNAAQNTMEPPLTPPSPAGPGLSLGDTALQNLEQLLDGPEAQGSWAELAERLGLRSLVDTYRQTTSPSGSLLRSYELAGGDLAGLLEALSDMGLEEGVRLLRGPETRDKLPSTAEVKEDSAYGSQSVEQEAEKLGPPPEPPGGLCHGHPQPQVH
T1 sequence (Q04206 whole entry, looked up, one chain of several): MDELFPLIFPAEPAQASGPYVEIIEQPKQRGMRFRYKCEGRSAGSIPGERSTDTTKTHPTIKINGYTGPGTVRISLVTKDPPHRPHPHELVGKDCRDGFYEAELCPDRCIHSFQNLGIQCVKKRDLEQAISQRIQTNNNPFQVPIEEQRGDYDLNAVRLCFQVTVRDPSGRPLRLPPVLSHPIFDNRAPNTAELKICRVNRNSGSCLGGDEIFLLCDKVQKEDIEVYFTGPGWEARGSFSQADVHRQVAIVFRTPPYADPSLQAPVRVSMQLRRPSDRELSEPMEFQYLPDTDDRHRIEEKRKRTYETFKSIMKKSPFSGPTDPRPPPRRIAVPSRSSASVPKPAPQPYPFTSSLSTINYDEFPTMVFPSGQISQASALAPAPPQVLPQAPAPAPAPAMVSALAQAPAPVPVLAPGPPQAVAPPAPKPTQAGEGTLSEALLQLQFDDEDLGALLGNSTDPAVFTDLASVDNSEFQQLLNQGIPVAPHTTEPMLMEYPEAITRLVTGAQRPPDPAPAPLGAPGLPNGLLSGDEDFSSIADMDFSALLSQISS
Transcription factor p65 (Homo sapiens), sequence (Q04206 whole entry): as the sequence (Q04206 whole entry, looked up, one chain of several) above

Consider `O=c1cc(O)c2ccccc2o1`, for which the “growth inhibition (GI)” value with K562 is “inactive”. In data set [1], the inhibition entry is “inactive”.
With `O=C(CC(c1c(O)c2ccccc2oc1=O)c1c(O)c2ccccc2oc1=O)c1ccccc1O`, the “growth inhibition (GI)” value in the data set on Jurkat [2], in the data set with Jurkat [3], in the data set on K652 and in the data set on Jurkat [4] was “Active” throughout. In addition, the result (in the data set on Jurkat [5]; in the data set on Jurkat [6]; in data set [7]) was Active. In addition, in the data set with PBMC, the Activity entry is given as “Non-toxic”. In addition, the inhibition result in [8], in data set [9], in data set [10] and in data set [11] was “Dose-dependent effect” each time. In addition, the inhibition entry in [12], in data set [13] and in data set [14] was “Active” throughout.
As for `CCC(=O)c1ccccc1O`, the “growth inhibition (GI)” value in the data set on K562 was “inactive”. Besides, the inhibition result in [1] was “inactive”.

The values are drawn from ChEMBL document CHEMBL3259651, “Bis(4-hydroxy-2H-chromen-2-one): synthesis and effects on leukemic cell lines proliferation and NF-κB regulation” (Bioorg Med Chem, 2014).
